Data taken from ChEMBL document CHEMBL4627351, “Synthesis, biological evaluation and structure-activity relationships of 5-arylidene tetramic acids with antibacterial activity against methicillin-resistant Staphylococcus aureus” (Bioorg Med Chem Lett, 2020).
Converted amounts (≈) assume the structure as drawn.

How the values were obtained:
Staphylococcus aureus [1] = test: Antibacterial activity against methicillin-resistant Staphylococcus aureus ATCC 43300 assessed as reduction in bacterial growth at 32 ug/ml by CLSI protocol based broth microdilution method relative to control; assay type: functional
In short: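 Primary single-concentration broth screen at 32 µg/mL in duplicate (n = 2) against MRSA ATCC 43300. Mean % growth inhibition was calculated relative to growth and media controls.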

Staphylococcus aureus [2] = test: Antibacterial activity against methicillin-resistant Staphylococcus aureus ATCC 43300 assessed as reduction in bacterial growth by CLSI protocol based broth microdilution method; assay type: functional
In short: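 Dose-response broth assay in duplicate, 8 points from 0.25 to 32 µg/mL, against MRSA ATCC 43300, with a positive antibiotic control. MIC is the lowest concentration giving full growth inhibition, per CLSI guidelines.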

[3] = Cytotoxicity against human HEK293 cells; assay type: cell-based
Erythrocyte = test: Hemolytic activity against human RBC; assay type: ADME, cell-based

Compound | inhibition at 32 µg/mL (Staphylococcus aureus [1]) | MIC (Staphylococcus aureus [2]) | CC50 [3] | HC10 (Erythrocyte)
CC(=O)C1=C(O)/C(=C/c2ccc(Cl)cc2)N(C(C)=O)C1=O | 45.1% | – | – | –
CC(=O)C1=C(O)/C(=C/c2ccc(C(F)(F)F)cc2)N(C(C)=O)C1=O | 61.7% | > 32 µg/mL | > 32 µg/mL | > 32 µg/mL
CCCCCCCCCCCCCC(=O)C1=C(O)/C(=C/c2ccccc2)N(C(C)=O)C1=O | – | 4 µg/mL (≈ 9.1 µM) | > 32 µg/mL | > 32 µg/mL
CCCC(=O)C1=C(O)/C(=C/c2ccc(OC)cc2)N(C(C)=O)C1=O | 73.1 to 99.2% | 32 µg/mL (≈ 97.2 µM) | > 32 µg/mL | > 32 µg/mL
CCCCCCCC(=O)C1=C(O)/C(=C/c2ccccc2)N(C(C)=O)C1=O | – | 4 µg/mL (≈ 11.3 µM) | > 32 µg/mL | > 32 µg/mL
CCCC(=O)C1=C(O)/C(=C/c2ccccc2)N(C(C)=O)C1=O | 73.1 to 99.2% | 32 µg/mL (≈ 107 µM) | > 32 µg/mL | > 32 µg/mL
CC(=O)C1=C(O)/C(=C/c2ccc([N+](=O)[O-])cc2)N(C(C)=O)C1=O | 38.6% | – | – | –
CC(=O)C1=C(O)/C(=C/c2ccccc2)N(C(C)=O)C1=O | 22.9 to 25.5% | > 32 µg/mL | > 32 µg/mL | > 32 µg/mL
CC(=O)N1C(=O)C(C(=O)c2ccccc2)=C(O)/C1=C/c1ccccc1 | 73.1 to 99.2% | – | – | –
CCCCCCCCCCCCCCCC(=O)C1=C(O)/C(=C/c2ccccc2)N(C(C)=O)C1=O | – | 4 µg/mL (≈ 8.55 µM) | > 32 µg/mL | > 32 µg/mL
CCCCCCCCCC(=O)C1=C(O)/C(=C/c2ccccc2)N(C(C)=O)C1=O | – | 4 µg/mL (≈ 10.4 µM) | > 32 µg/mL | 20.4 µg/mL
